Measurements taken from ChEMBL document CHEMBL4513216, “Probing the Open Global Health Chemical Diversity Library for Multistage-Active Starting Points for Next-Generation Antimalarials” (ACS Infect Dis, 2020).

Assay: Toxicity liver stage against HepG2, at 10uM
Assay type: cell-based
Design: test concentration 10 uM, cell line HepG2-A16-CD81EGFP
Conditions: human, HepG2-A16-CD81EGFP cells; read-out: INHIBITION
Outline: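 Uninfected HepG2-A16-CD81EGFP cells, 3 × 10^3 per well, 1536-well, plated on prespotted compound at 10 μM final, parasite-free screening media added to match infected plates; puromycin 10 μM positive, DMSO 0.5% negative; run in parallel with 48 h PbLuc assay at 37 °C, 5% CO2; viability by CellTiter-Glo luminescence, normalized to controls.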

Row | SMILES | cytotoxicity at 10 µM
1 | CSc1ccc(-c2noc(CN(CC(C)C)CC(C)C)n2)cc1 | -3.7%
2 | Cc1ccc(C(=O)N2C[C@@H](OCC3CCOCC3)[C@H]3OCCC[C@H]32)o1 | -3.55%
3 | CCCN(CCC)C(=O)CN1CCCC1C(=O)N(C)C (stereo unspecified) | 7.42%
4 | FC(F)(F)COCCN1CCOC(Cn2cccn2)C1 (stereo unspecified) | -6.1%
5 | O=C(CCCn1cncn1)N1CCC2(CCCN(C3CCCC3)C2=O)C1 (stereo unspecified) | -1.8%
6 | COCCn1ccc(NC(=O)Nc2ccc(C(N)=O)c(F)c2)n1 | 2.63%
7 | CN1CC2(CCN(C(=O)c3cc(-n4cccn4)ccc3Cl)CC2)OC1=O | 2.3%
8 | COc1ccc(NC(C)c2nnnn2-c2ccccc2)cn1 (stereo unspecified) | 3.99%
9 | Cn1nc(C(=O)NCc2cccs2)c2c1CCS(=O)(=O)C2 | -0.328%
10 | CCC(CO)N(Cc1ccc(C(=O)O)cc1)Cc1ccsc1 (stereo unspecified) | 2.17%
11 | Cc1ncsc1C(=O)NC1CCN(CCCC#N)CC1 | -14.7%
12 | c1ccc(CO[C@H]2CN(c3ncccn3)C[C@@]23CCCO3)cc1 | -6.11%
13 | COc1ccc(Cl)cc1S(=O)(=O)N(C)CC(=O)Nc1ccccc1 | -2.76%
14 | CN(C)C(=O)CN1CCCC(c2nccnc2-c2cccc(Cl)c2)C1 (stereo unspecified) | 4.21%
15 | CCCN1CCCn2nc(CNC(=O)C3CCOC3)cc2C1 (stereo unspecified) | 0.237%
16 | CCN(CC)C(=O)Nc1ccc(C(=O)N(C)C)c(C)c1 | 7.52%
17 | CC(NCc1cccc(C#N)c1)c1ccccn1 (stereo unspecified) | -9.61%
18 | COCCN1CCc2cc(C(=O)NC(C)C)c(NCC(C)C)nc2CC1 | -163%
19 | N[C@@H]1CC[C@H](C(=O)NCCn2cc(Cl)cn2)C1 | -36.4%
20 | O=C(CCc1cccc(C2CCNCC2)n1)N1CCCCC1 | -4.78%
21 | CC(C)CC(O)C1CCN(Cc2ccc(N(C)C)nc2)CC1 (stereo unspecified) | 1.75%
22 | O=C(c1cnccn1)N1CCCC2(CCN(Cc3cccnc3)C2)C1 (stereo unspecified) | -129%
23 | CS(=O)(=O)c1cnc(N2CCCC2)nc1C1CCN(C(=O)C2CC2)CC1 | 1.45%

Row | SMILES | cytotoxicity at 10 µM
24 | O=C(c1ccc2nccnc2c1)N1CCN(CCO)[C@@H]2CS(=O)(=O)C[C@@H]21 | -10.4%
25 | Cc1ccc(C(=O)NCCS(=O)(=O)N2CCSCC2)o1 | 6.13%
26 | CCOc1ccc(CN2CCN(C(=O)c3cc(C4CC4)[nH]n3)CC2)cc1 | 36.1%
27 | COCCCN1CCC(N(Cc2noc(C)n2)C(C)=O)C1 (stereo unspecified) | -4.22%
28 | COc1c(CNCc2ccc(CN3CCOCC3)cc2)c(C)nn1C | -11.8%
29 | Cc1cc2n(n1)CC(CNCCc1cnn(C)c1)CN2 (stereo unspecified) | 5.27%
30 | CCOc1cc(CNC(=O)N2CCC(Cc3cnn(C)c3)C2)ccn1 (stereo unspecified) | -8.29%
31 | CC(C(=O)NCCCn1ccnc1)n1cc(Br)cn1 (stereo unspecified) | -13.8%
32 | Cn1ncc2c(=O)[nH]c(CN(Cc3cccc(F)c3)C3CC3)nc21 | -13.1%
33 | c1csc(CN2CCc3c(CNc4nncs4)cncc3C2)c1 | -70.1%
34 | Cc1cnn(CC2CCCN2C(=O)c2cccc(S(C)(=O)=O)c2)c1 (stereo unspecified) | -10.3%
35 | COCCN1CCC(N(Cc2noc(C3CC3)n2)C(C)=O)C1 (stereo unspecified) | -12.4%
36 | CNC(=O)CS(=O)(=O)NC1CCC(C)CC1 (stereo unspecified) | -8.18%
37 | Cc1cccc2c(CCNC(=O)NCCC[S+](C)[O-])c[nH]c12 (stereo unspecified) | -25.4%
38 | CCOc1ccc(CN[C@@H]2COC[C@H]2c2ccc(F)cc2)cc1 | 17.1%
39 | Cc1ccc(N2CCCC(NCc3nnc4n3CCCC4)C2=O)cc1 (stereo unspecified) | -6.69%
40 | O=C(NCCNC(=O)C1CC1)c1sccc1Br | 1.66%
41 | CNc1ncccc1C(=O)N1CCCC2(CCN(C)CC2)CC1 | -9.17%
42 | Cc1ccn(CCNC(=O)C2(C)CC(c3ccccc3)=NO2)n1 (stereo unspecified) | 8.46%
43 | CCc1cc(NC(=O)C2CCCN(C(=O)NCC(C)C)C2)[nH]n1 (stereo unspecified) | -4.56%
44 | Cc1cnn(CC2CN(Cc3nc(-c4cccnc4)no3)CCO2)c1 (stereo unspecified) | -20.5%
45 | O=C(c1cccc(-n2cccn2)c1)N1CCOC(CCO)C1 (stereo unspecified) | 0.0642%
46 | CC(C)CN1C(=O)CO[C@@H]2CN(C(=O)CC(F)(F)F)C[C@H]21 | -1.74%

Row | SMILES | cytotoxicity at 10 µM
47 | Cc1nn(C)c(Oc2ccc(Cl)cc2)c1CN1CCC(CN)C1 (stereo unspecified) | -7.52%
48 | CCC(NC(=O)C1CCN(C(=O)C2CC2)CC1)c1cn2cccnc2n1 (stereo unspecified) | 0.0482%
49 | COc1ccccc1OCCNCCn1cccn1 | -4.53%
50 | Cc1cc(C)c(C(=O)N[C@H](C(N)=O)c2ccccc2)c(=O)[nH]1 | -2.06%
51 | CS(=O)(=O)N1CCCC(C(=O)Nc2cnn(Cc3ccc(F)cc3)c2)C1 (stereo unspecified) | -3.64%
52 | O=C(CCc1nccs1)N1CCCC(n2cccn2)C1 (stereo unspecified) | -14.4%
53 | c1cc2c(cc1CN1CC[C@H]3[C@H]1CCN3CC1CC1)OCO2 | 1.67%
54 | Cc1noc(C)c1CNC(=O)N1CCC(OCC2CC2)CC1 | -11%
55 | Cn1cc(Br)c(C(=O)NCCn2cc(Br)cn2)n1 | -13.3%
56 | Cc1nc(-c2ccncc2)ncc1C(C)NC(=O)CN1CCOC1=O (stereo unspecified) | 3.11%
57 | CC1CCCN(CCCNC(=O)Cc2csc(-c3ccoc3)n2)C1 (stereo unspecified) | 3.39%
58 | N#Cc1cccnc1OC1CCN(S(=O)(=O)c2ccc(Br)cc2)CC1 | 3.61%
59 | O=c1[nH]c(-c2ccncc2)nc2c1CCN(S(=O)(=O)N1CCCC1)C2 | 6.04%
60 | CC(C)c1ccc(-n2nnc(C(=O)O)c2-c2ccccn2)cc1 | 9.18%
61 | CCc1nc(-c2ccc(C(=O)N3CCC4(CC3)OCCO4)cc2)no1 | 4.32%
62 | COCCN(C)C[C@@H]1CN(C(=O)NC2CCCCC2)C[C@@H]1CO | 3.41%
63 | O=C(NC[C@H]1OC[C@@H](N(CC2CC2)CC2CC2)[C@@H]1O)Nc1ccccc1 | -2.62%
64 | NCC1CN(c2nc(-c3ccccc3)nc3c2CCNCC3)CCO1 (stereo unspecified) | -14.9%
65 | Cc1nn(C)cc1-c1ccnc(NCCN)n1 | -0.571%
66 | CN(Cc1ccc(CCC(C)(C)O)cc1)CC1(CO)CC1 | -4.32%
67 | CN(C)CC1(O)CCN(S(=O)(=O)c2cccc(F)c2)C1 (stereo unspecified) | 2.36%
68 | O=c1[nH]c(N2CCN(C3CC3)CC2)nc2c1cnn2-c1ccccc1 | 10.8%
69 | O=C(NCCNc1ccccn1)NCC1CCS(=O)(=O)C1 (stereo unspecified) | 1.48%

Row | SMILES | cytotoxicity at 10 µM
70 | COCc1noc(C2(c3cccc(Cl)c3)CCOCC2)n1 | -2.93%
71 | CC(C)(C)CN1CCCC2(CCN(C(=O)c3ccc(O)nc3)C2)C1 (stereo unspecified) | -0.937%
72 | Cc1nc(C2CCCN(C(=O)c3c[nH]c(C(C)C)n3)C2)no1 (stereo unspecified) | -7.52%
73 | CC(C)NS(=O)(=O)c1cc(C(=O)O)cc(-c2ccccc2CO)c1 | 0.555%
74 | CCCC(=O)Nc1ccc(CC(=O)N(C)CCc2cn[nH]c2)cc1 | 4.84%
75 | Cc1cnc(N2CCC3(CC2)CC3CNC(=O)C2CCC2)nc1 (stereo unspecified) | 38%
76 | Cc1ccc(CNS(=O)(=O)CCCC#N)cc1F | -9.48%
77 | CCc1nncn1CCNC(=O)N1CCCC(Cc2nccn2C)C1 (stereo unspecified) | 0.548%
78 | CCN(Cc1ccc(N(C)C)cc1)S(=O)(=O)c1cc(Br)ccc1OC | 5.12%
79 | Cc1nccc(C2CCCCN2Cc2ccccc2)n1 (stereo unspecified) | -28.2%
80 | CN(C)S(=O)(=O)NCc1cccnc1Oc1ccccc1F | 1.81%
81 | CN(C)C(=O)c1cc(-c2cnc(N)nc2)nc2cc(F)ccc12 | 2.54%
82 | CCn1cc(-c2cc(C(F)F)n3nc(CC(=O)O)nc3n2)cn1 | -9.49%
83 | CCS(=O)(=O)N1CCOC2(CCCN(c3ccccn3)C2)C1 (stereo unspecified) | 3.16%
84 | CCn1cnnc1CNC(=O)NCC(O)c1ccc(OC)cc1 (stereo unspecified) | 5.66%
85 | Cc1cc(CN2CCN(CC(O)c3ccc(C)c(C)c3)CC2)no1 (stereo unspecified) | -2.96%
86 | CCN(CC)C1CCN(c2nccc(C3CCCC3)n2)C1 (stereo unspecified) | -12.7%
87 | Cn1cc(CCNCc2cc(Br)c3c(c2)OCO3)cn1 | -18%
88 | CCNC(=O)COc1ccccc1N1CCCC(C)C1 (stereo unspecified) | 8.06%
89 | CCc1ocnc1C(=O)N1CCN(c2ccc3ccccc3c2)CC1 | 2.99%
90 | Cc1nc(CNC(C)c2ccc(OCC(=O)NC3CC3)cc2)cs1 (stereo unspecified) | -2.82%
91 | Cc1cc(-c2c[nH]nc2C2CCCCN2C(=O)c2ccccc2)on1 (stereo unspecified) | 7.9%
92 | Cc1nc([C@@H]2C[C@@H]3CCN(C(=O)c4occc4C)C[C@H]3O2)no1 | -1.04%

Row | SMILES | cytotoxicity at 10 µM
93 | CN(C)C(=O)COC1COC2(CCN(c3cnccn3)CC2)C1 (stereo unspecified) | -6.29%
94 | COC[C@@]12CCC[C@@H]1CN(C(=O)COC1CCCC1)C2 | 4.35%
95 | O=c1[nH]c(-c2ccccn2)nc2c1CCN(Cc1cccc(O)c1)C2 | -17.6%
96 | Cc1ccc(CN2CCC3(CC2)COCCN3S(C)(=O)=O)o1 | 8.86%
97 | Cc1nc(CN2CCC(N(C)Cc3nnc(C4CC4)n3C)C2)cs1 (stereo unspecified) | -10.7%
98 | CC(C)c1nc(C2CCCN2CC(=O)Nc2ccc(Cl)cn2)no1 (stereo unspecified) | -3.13%
99 | N#Cc1cccc(CN2CCCC2Cn2cncn2)c1 (stereo unspecified) | 3.15%
100 | Cc1ccnn1CCC(=O)N1CCOC(CCc2ccccc2)C1 (stereo unspecified) | -51.1%
101 | CC(C)CN1CCC(NC(C)c2ccccc2-n2cccn2)CC1 (stereo unspecified) | 1.06%
102 | CC(=O)N1CCC1c1cc(N2CC(O)C2)nc(C)n1 (stereo unspecified) | 5.76%
103 | CCc1cnc(CNc2ccc(C(=O)N3CCCC(C)C3)cc2C)o1 (stereo unspecified) | -3.58%
104 | O=C(c1scc2c1OCCO2)N1CCN(Cc2cccc(F)c2)CC1 | 0.993%
105 | Cc1ccc(CN2CC[C@H]3OCC[C@@H](C(=O)NCC4CC4)[C@@H]3C2)s1 | -0.53%
106 | COC1(CNC(=O)c2ccsc2)CCSC1 (stereo unspecified) | -3.09%
107 | CCOCCN1CCN(C=C2NN=C(c3occc3C)O2)CC1 | -50.4%
108 | COCCN1C[C@H]2CCN(C(=O)Nc3ccccc3C)CC[C@H]2S1(=O)=O | 0.64%
109 | CCCN1CCC(NCc2cccc(CN3CCOC(C)C3)c2)CC1 (stereo unspecified) | -13%
110 | CCn1nc(C)c(NC(=O)c2nnn(Cc3ccccc3)c2OC)c1C | 13.9%
111 | CN1CCCN(Cn2nc(-c3ccccc3F)ccc2=O)CC1 | 9.77%
